Laboratory results from ChEMBL document CHEMBL4304739, “Discovery of 3-(Indol-5-yl)-indazole Derivatives as Novel Myeloid Differentiation Protein 2/Toll-like Receptor 4 Antagonists for Treatment of Acute Lung Injury” (J Med Chem, 2019).
Activity calls are given as the source filed them. No cut-off for these calls is given here.

Tests used:
Homo sapiens = species: Homo sapiens; experiment: Inhibition of EGFP-fused NFkappaB (unknown origin) stably expressed in mouse RAW 264.7 cells assessed as reduction in LPS-induced transcriptional activation at 10 uM measured after 3 hrs by flow cytometric analysis; assay type: cell-based
Outline: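 RAW264.7 cells stably carrying an NF-κB response element–EGFP reporter (lentiviral, puromycin-selected). Cells treated with 500 ng/mL LPS for 1 h, then vehicle or compound (10 μM) for 3 h. EGFP signal measured by flow cytometry.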

Mus musculus [1] = experiment: Antiinflammatory activity in LPS-induced C57BL/6 mouse model of acute lung injury assessed as appearance of normal pulmonary lobule structure at 5 to 10 mg/kg, iv pretreated for 15 mins followed by LPS stimulation and measured after 6 hrs by H and E staining-based microscopic analysis; assay type: functional, organism-based
Outline: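 Male C57BL/6 mice (18−22 g; n=8 per group). Compound in 0.1% CMC-Na given by tail vein injection 15 min before intraperitoneal LPS (20 mg/kg); controls received saline. Mice were sacrificed 6 h after LPS, and serum and lung tissue were collected.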

Mus musculus [2] = experiment: Antiinflammatory activity in LPS-induced C57BL/6 mouse model of acute lung injury assessed as reduction in TNFalpha mRNA level at 10 mg/kg, iv pretreated for 15 mins followed by LPS stimulation and measured after 6 hrs by SYBR green staining-based qRT-PCR analysis; assay type: functional, organism-based
Outline: (§1)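 Total lung RNA extracted, with DNase I removal of residual DNA. Quantitative PCR with mouse gene primers; each gene normalized to β-actin. C57BL/6 mice given compound iv 15 min before intraperitoneal LPS (20 mg/kg) and killed at 6 h.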

Mus musculus [3] = experiment: Antiinflammatory activity in LPS-induced C57BL/6 mouse model of acute lung injury assessed as reduction in IL6 mRNA level at 10 mg/kg, iv pretreated for 15 mins followed by LPS stimulation and measured after 6 hrs by SYBR green staining-based qRT-PCR analysis; assay type: functional, organism-based; outline: as §1
[4] = molecular target: Cyclin-dependent kinase 3 (Homo sapiens) (UniProt Q00526); experiment: Inhibition of wild-type human full length CDK3 (M1 to H305 residues) expressed in bacterial expression system at 1 uM by Kinomescan method
Outline: (§2)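 KINOMEscan competition binding screen at 1 μM compound. Results reported as % of control = (test − positive control)/(DMSO negative control − positive control) × 100, where lower values mean stronger hits.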

[5] = molecular target: Cyclin-dependent kinase 7 (Homo sapiens) (UniProt P50613); experiment: Inhibition of wild-type human full length CDK7 (M1 to L344 residues) expressed in mammalian expression system at 1 uM by Kinomescan method; outline: as §2
Chain of Cyclin-dependent kinase 7 (Homo sapiens) (P50613 whole entry, the tested form may be a part): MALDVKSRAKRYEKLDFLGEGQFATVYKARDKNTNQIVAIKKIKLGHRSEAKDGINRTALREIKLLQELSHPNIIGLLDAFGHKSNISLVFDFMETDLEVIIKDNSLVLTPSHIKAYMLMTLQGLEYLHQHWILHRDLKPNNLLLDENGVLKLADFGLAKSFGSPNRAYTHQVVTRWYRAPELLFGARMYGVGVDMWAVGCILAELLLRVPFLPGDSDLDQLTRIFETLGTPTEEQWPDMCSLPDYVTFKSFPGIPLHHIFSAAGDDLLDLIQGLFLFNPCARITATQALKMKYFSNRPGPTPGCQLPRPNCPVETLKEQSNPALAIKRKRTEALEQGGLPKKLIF

[6] = molecular target: Serine/threonine-protein kinase Chk1 (Homo sapiens) (UniProt O14757); experiment: Inhibition of wild-type human partial length CHEK1 (M1 to G289 residues) expressed in bacterial expression system at 1 uM by Kinomescan method
Outline: (§3)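 Binding-competition screen on the KINOMEscan platform, run by the provider, with the test compound at 1 μM. Readout is percent of control: (test signal − positive control signal)/(negative control signal − positive control signal) × 100. The DMSO negative control is set as 100% Ctrl and a control compound as 0% Ctrl. Lower values mean stronger hits.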

[7] = molecular target: Ephrin type-A receptor 2 (Homo sapiens) (UniProt P29317); experiment: Inhibition of wild-type human partial length EPHA2 (T593 to V891 residues) expressed in bacterial expression system at 1 uM by Kinomescan method; outline: as §3
[8] = molecular target: Receptor tyrosine-protein kinase erbB-2 (Homo sapiens) (UniProt P04626); experiment: Inhibition of wild-type human partial length ERBB2 (K646 to V1225 residues) expressed in mammalian expression system at 1 uM by Kinomescan method; outline: as §3
[9] = molecular target: Fibroblast growth factor receptor 2 (Homo sapiens) (UniProt P21802); experiment: Inhibition of wild-type human partial length FGFR2 (D457 to E769 residues) expressed in bacterial expression system at 1 uM by Kinomescan method; outline: as §3
[10] = molecular target: Glycogen synthase kinase-3 beta (Homo sapiens) (UniProt P49841); experiment: Inhibition of wild-type human full length GSK3B (M1 to T433 residues) expressed in mammalian expression system at 1 uM by Kinomescan method; outline: as §2
[11] = molecular target: Insulin receptor (Homo sapiens) (UniProt P06213); experiment: Inhibition of wild-type human partial length INSR (P997 to E1318 residues) expressed in mammalian expression system at 1 uM by Kinomescan method; outline: as §3
[12] = molecular target: Mitogen-activated protein kinase 8 (Homo sapiens) (UniProt P45983); experiment: Inhibition of wild-type human full length JNK1 (M1 to Q384 residues) expressed in mammalian expression system at 1 uM by Kinomescan method; outline: as §2
[13] = molecular target: MAP/microtubule affinity-regulating kinase 3 (Homo sapiens) (UniProt P27448); experiment: Inhibition of wild-type human full length MARK3 (M1 to L729 residues) expressed in bacterial expression system at 1 uM by Kinomescan method; outline: as §2
[14] = molecular target: MAP kinase-interacting serine/threonine-protein kinase 1 (Homo sapiens) (UniProt Q9BUB5); experiment: Inhibition of wild-type human full length MKNK1 (M1 to L424 residues) expressed in mammalian expression system at 1 uM by Kinomescan method; outline: as §2
Chain of MAP kinase-interacting serine/threonine-protein kinase 1 (Homo sapiens) (Q9BUB5 whole entry, looked up, the tested form may be a part): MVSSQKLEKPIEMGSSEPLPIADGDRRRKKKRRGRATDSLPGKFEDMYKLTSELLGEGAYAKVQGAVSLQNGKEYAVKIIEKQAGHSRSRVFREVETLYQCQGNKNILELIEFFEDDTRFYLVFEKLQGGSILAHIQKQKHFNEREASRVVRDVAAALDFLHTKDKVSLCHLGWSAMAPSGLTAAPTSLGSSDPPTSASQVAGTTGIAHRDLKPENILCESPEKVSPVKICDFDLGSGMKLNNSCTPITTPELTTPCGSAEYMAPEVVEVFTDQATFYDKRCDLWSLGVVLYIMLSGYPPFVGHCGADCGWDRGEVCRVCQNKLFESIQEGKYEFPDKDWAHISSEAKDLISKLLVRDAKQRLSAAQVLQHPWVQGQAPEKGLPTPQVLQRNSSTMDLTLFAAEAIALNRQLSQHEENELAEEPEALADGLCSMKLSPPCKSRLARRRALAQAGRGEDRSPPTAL

[15] = molecular target: Mitogen-activated protein kinase 14 (Homo sapiens) (UniProt Q16539); experiment: Inhibition of wild-type human full length p38-alpha (M1 to S360 residues) expressed in bacterial expression system at 1 uM by Kinomescan method; outline: as §2
[16] = molecular target: Platelet-derived growth factor receptor alpha (Homo sapiens) (UniProt P16234); experiment: Inhibition of wild-type human partial length PDGFRA (V575 to D1002 residues) expressed in mammalian expression system at 1 uM by Kinomescan method; outline: as §3
Chain of Platelet-derived growth factor receptor alpha (Homo sapiens) (P16234 whole entry, the tested form may be a part): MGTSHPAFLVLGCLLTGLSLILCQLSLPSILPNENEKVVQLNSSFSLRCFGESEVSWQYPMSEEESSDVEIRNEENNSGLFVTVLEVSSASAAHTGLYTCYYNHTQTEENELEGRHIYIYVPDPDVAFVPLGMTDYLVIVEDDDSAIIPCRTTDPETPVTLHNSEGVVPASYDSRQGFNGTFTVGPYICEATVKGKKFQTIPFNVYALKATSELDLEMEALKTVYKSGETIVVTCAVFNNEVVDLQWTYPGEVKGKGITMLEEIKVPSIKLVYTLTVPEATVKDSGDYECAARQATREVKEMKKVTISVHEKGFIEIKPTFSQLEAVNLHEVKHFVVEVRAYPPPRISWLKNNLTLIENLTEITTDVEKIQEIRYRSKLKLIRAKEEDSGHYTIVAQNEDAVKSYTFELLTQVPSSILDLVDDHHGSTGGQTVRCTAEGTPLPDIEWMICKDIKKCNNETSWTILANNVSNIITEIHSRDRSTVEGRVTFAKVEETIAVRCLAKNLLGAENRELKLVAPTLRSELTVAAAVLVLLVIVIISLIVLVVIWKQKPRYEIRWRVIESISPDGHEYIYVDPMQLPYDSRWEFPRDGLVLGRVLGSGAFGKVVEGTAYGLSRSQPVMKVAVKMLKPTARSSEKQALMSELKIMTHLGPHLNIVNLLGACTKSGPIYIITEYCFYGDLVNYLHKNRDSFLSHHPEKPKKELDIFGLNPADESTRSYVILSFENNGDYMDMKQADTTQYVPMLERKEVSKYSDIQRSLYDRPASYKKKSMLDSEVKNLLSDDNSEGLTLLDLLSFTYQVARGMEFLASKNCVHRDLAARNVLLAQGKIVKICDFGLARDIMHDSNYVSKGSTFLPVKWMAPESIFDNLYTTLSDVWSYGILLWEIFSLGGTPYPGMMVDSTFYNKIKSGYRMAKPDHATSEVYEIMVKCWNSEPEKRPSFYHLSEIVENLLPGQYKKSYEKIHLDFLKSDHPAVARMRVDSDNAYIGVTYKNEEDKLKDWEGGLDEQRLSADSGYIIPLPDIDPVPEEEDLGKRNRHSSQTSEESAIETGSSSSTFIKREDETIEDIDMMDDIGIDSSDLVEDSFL

[17] = molecular target: Serine/threonine-protein kinase pim-3 (Homo sapiens) (UniProt Q86V86); experiment: Inhibition of wild-type human partial length PIM3 (G16 to A317 residues) expressed in bacterial expression system at 1 uM by Kinomescan method; outline: as §3
[18] = molecular target: Serine/threonine-protein kinase PLK1 (Homo sapiens) (UniProt P53350); experiment: Inhibition of wild-type human partial length PLK1 (A33 to F325 residues) expressed in mammalian expression system at 1 uM by Kinomescan method; outline: as §3
Chain of Serine/threonine-protein kinase PLK1 (Homo sapiens) (P53350 whole entry, the tested form may be a part): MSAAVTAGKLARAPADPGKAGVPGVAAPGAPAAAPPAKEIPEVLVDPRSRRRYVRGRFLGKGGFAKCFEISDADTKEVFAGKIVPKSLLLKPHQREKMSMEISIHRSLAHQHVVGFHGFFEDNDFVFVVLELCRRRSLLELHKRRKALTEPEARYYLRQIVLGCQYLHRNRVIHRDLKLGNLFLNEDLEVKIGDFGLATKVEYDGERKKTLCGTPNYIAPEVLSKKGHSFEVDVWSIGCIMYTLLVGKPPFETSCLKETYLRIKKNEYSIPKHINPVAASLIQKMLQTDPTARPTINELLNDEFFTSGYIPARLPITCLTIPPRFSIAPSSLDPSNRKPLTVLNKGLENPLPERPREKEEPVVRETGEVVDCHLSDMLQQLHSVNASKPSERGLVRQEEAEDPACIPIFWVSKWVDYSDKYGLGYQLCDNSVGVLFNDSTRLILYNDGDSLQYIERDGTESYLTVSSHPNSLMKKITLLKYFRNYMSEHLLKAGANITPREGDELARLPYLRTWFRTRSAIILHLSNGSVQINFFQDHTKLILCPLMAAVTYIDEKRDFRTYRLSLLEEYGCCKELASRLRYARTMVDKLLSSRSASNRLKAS

[19] = molecular target: Ribosomal protein S6 kinase alpha-3 (Homo sapiens) (UniProt P51812); experiment: Inhibition of wild-type human partial length N-terminal RSK2 kinase domain 1 (M1 to D394 residues) expressed in mammalian expression system at 1 uM by Kinomescan method; outline: as §3
Chain of Ribosomal protein S6 kinase alpha-3 (Homo sapiens) (P51812 whole entry, the tested form may be a part): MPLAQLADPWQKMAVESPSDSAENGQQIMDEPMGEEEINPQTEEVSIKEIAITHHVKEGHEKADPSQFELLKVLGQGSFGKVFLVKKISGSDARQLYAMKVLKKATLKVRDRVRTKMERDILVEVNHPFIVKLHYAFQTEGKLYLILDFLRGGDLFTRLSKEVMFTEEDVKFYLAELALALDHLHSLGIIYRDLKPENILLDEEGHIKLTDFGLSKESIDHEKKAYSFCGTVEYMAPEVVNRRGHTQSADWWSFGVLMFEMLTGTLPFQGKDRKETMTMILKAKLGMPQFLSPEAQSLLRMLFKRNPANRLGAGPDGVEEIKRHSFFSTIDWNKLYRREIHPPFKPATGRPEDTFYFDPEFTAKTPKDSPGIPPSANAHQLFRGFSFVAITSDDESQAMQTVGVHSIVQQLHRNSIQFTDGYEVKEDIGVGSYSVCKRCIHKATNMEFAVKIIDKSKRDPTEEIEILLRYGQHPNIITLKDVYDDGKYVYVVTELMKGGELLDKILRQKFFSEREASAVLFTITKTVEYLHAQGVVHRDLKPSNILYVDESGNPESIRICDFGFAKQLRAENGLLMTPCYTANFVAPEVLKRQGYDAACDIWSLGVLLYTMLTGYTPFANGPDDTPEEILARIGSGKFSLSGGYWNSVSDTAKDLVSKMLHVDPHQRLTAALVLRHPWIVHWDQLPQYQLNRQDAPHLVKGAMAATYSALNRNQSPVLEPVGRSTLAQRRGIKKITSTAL

[20] = molecular target: Testis-specific serine/threonine-protein kinase 1 (Homo sapiens) (UniProt Q9BXA7); experiment: Inhibition of wild-type human full length TSSK1B (M1 to Q367 residues) expressed in bacterial expression system at 1 uM by Kinomescan method; outline: as §2
Chain of Testis-specific serine/threonine-protein kinase 1 (Homo sapiens) (Q9BXA7 whole entry, the tested form may be a part): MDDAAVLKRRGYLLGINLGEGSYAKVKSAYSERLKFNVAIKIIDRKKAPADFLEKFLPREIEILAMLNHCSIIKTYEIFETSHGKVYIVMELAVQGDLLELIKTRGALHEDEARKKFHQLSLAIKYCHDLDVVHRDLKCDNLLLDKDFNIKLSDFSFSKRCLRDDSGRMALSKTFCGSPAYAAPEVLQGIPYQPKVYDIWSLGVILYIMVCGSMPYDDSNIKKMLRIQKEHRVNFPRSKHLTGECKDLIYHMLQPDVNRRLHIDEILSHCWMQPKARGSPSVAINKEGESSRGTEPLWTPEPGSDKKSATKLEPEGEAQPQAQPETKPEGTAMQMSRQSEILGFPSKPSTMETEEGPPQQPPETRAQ

[21] = molecular target: Non-receptor tyrosine-protein kinase TYK2 (Homo sapiens) (UniProt P29597); experiment: Inhibition of wild-type human partial length TYK2 JH1 catalytic domain (V877 to C1187 residues) expressed in mammalian expression system at 1 uM by Kinomescan method
Chain of Non-receptor tyrosine-protein kinase TYK2 (Homo sapiens) (P29597 whole entry, the tested form may be a part): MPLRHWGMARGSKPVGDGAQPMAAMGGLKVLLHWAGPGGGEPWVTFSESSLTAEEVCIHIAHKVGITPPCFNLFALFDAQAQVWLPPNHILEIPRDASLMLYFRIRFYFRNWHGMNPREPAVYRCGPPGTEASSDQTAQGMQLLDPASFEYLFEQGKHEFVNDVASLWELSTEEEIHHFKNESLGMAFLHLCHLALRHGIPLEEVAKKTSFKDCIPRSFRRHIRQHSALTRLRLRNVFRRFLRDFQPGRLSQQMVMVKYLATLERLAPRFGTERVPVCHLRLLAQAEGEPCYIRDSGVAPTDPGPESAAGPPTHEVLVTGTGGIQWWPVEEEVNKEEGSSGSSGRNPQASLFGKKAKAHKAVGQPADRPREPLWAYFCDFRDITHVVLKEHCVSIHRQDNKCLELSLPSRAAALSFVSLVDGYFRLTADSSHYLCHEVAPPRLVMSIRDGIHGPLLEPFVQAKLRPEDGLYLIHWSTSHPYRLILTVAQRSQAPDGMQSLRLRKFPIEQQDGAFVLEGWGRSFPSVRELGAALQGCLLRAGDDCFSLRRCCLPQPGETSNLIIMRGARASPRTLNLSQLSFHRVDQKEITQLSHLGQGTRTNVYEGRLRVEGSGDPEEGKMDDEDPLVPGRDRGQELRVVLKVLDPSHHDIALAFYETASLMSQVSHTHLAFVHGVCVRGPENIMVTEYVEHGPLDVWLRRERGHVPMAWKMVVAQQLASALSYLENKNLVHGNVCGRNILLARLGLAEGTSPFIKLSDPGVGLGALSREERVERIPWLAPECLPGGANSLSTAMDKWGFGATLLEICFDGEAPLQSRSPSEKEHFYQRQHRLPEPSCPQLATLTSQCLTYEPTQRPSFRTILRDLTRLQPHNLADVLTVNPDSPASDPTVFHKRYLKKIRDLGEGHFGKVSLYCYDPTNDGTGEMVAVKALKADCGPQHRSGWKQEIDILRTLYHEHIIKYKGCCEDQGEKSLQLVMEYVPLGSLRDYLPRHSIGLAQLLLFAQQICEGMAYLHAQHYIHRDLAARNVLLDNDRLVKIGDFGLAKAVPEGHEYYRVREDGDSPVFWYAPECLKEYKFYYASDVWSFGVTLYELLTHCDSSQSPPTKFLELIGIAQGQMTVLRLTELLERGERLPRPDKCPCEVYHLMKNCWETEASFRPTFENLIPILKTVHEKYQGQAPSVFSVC
Outline: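 Single-concentration screen at 1 μM on the KINOMEscan panel (98 kinases), run by the platform provider. Results are given as percent of control: % Ctrl = [(test signal − positive control signal)/(negative control signal − positive control signal)] × 100. DMSO serves as negative control (100% Ctrl) and a control compound as positive control (0% Ctrl). Lower values mean stronger binding hits.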

With `O=C(Nc1ccc2[nH]nc(-c3ccc4[nH]ccc4c3)c2c1)c1c(Cl)cccc1Cl` as the compound, how does the inhibition (Homo sapiens) read?
The inhibition was “Active”.

And the Activity (Mus musculus [1])?
Its Activity is “Active”.

What about the Activity (Mus musculus [2]) of the same compound?
The Activity was “Active”.

And the Activity (Mus musculus [3])?
Its Activity is “Active”.

And the inhibition [4]?
Its inhibition is “inactive”.

And the inhibition [5]?
Its inhibition is “inactive”.

And the inhibition [6]?
The inhibition was “inactive”.

What about the inhibition [7] of the same compound?
Its inhibition is “inactive”.

What about the inhibition [8] of the same compound?
The inhibition was “inactive”.

What about the inhibition [9] of the same compound?
Its inhibition is “inactive”.

What about the inhibition [10] of the same compound?
Its inhibition is “inactive”.

What about the inhibition [11] of the same compound?
The inhibition was “inactive”.

What about the inhibition [12] of the same compound?
Its inhibition is “inactive”.

What about the inhibition [13] of the same compound?
The inhibition was “inactive”.

What about the inhibition [14] of the same compound?
The inhibition was “inactive”.

And the inhibition [15]?
Its inhibition is “inactive”.

What about the inhibition [16] of the same compound?
Its inhibition is “inactive”.

What about the inhibition [17] of the same compound?
The inhibition was “inactive”.

And the inhibition [18]?
Its inhibition is “inactive”.

What about the inhibition [19] of the same compound?
Its inhibition is “inactive”.

And the inhibition [20]?
The inhibition was “inactive”.

And the inhibition [21]?
Its inhibition is “inactive”.
